In ChEMBL document CHEMBL1140316, “Synthesis and immunosuppressive activity of new artemisinin derivatives. 1. [12(beta or alpha)-Dihydroartemisininoxy]phen(ox)yl aliphatic acids and esters” (J Med Chem, 2005) one finds Selectivity index, CC50 and IC50 data, which are given here for 23 compounds.

Assay [1] is filed under the species Mus musculus. The experiment in a line: Ratio of concentration that reduced cell viability to inhibitory concentration for ConA-induced T cell proliferation. It counts as functional.
Assay [2] is filed under the species Mus musculus. The experiment in a line: In vitro concentration of compound required to reduced spleen cell viability to 50% in BALB/c mice. It counts as functional. A digest of the protocol:
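Male BALB/c mouse spleen cells (7–9 weeks), erythrocytes lysed with ammonium chloride, 5 × 10^5 cells per well in RPMI 1640/10% FBS with antibiotics. Exposed to a range of compound concentrations for 48 h at 37 °C, 5% CO2. MTT (5 mg/mL stock) added for the final 5 h, then SDS/DMF lysis buffer (pH 7.2) for 6–7 h. Absorbance read at 570 nm; CC50 is the concentration reducing viability to 50%.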

The nature of assay [3]: In vitro concentration of compound required to inhibit LPS-induced B cell proliferation to 50% in BALB/c mice. The settings on record: Mus musculus. It counts as functional, cell-based. A digest of the protocol:
(§1)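 Fresh spleen cells from male BALB/c mice (7–9 weeks); 5 × 10^5 cells per well in RPMI 1640 with 10% FBS, penicillin/streptomycin, 37 °C, 5% CO2, 48 h, with test compounds at varied concentrations. Stimulated with 5 µg/mL ConA (T cells) or 10 µg/mL LPS (B cells). Proliferation read as [3H]thymidine uptake over an 8 h pulse (20 kBq/well), scintillation counting. IC50 is the concentration that inhibits proliferation to 50% of control.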

Assay [4] is filed under the species Mus musculus. Description: Ratio of concentration that reduced cell viability to inhibitory concentration for LPS-induced B cell proliferation. The format is functional.
The test system of assay [5] is T-cell. The experiment in a line: In vitro concentration of compound required to inhibit ConA-induced T cell proliferation to 50% in BALB/c mice. The format is functional, cell-based. The settings on record: Mus musculus. A digest of the protocol: as §1

Each structure is given as a SMILES string. pIC50: −log10 of the molar value.

As a reminder, the CC50 is the concentration at which the toxic effect on the cells reaches its halfway point. What is called pIC50 is the IC50 on a negative log10 scale, so that one unit is a factor of ten. On to `COC(=O)CCc1ccc(O[C@H]2O[C@@H]3OC4(C)CC[C@H]5[C@H](C)CC[C@@H]([C@H]2C)[C@@]35OO4)cc1` (single isomer, unassigned), for which the Selectivity index in assay [1] is 302; in assay [4], 2343. The compound also yielded a half-maximal cytotoxic concentration (CC50) in assay [2] of 41.7 µM. The results for the pIC50 in assay [3] and in assay [5] were 7.75 and 6.86, respectively.

Consider `C[C@@H]1CC[C@H]2[C@@H](C)C(=O)O[C@@H]3O[C@@]4(C)CC[C@@H]1[C@]32OO4` [ARTEMISININ], for which the Selectivity index in assay [1] stood at 6; in assay [4] it was 3. The CC50 in assay [2] was 28.3 µM. Moreover, the values for the pIC50 in assay [3] and in assay [5] were 5.05 and 5.35, respectively.

For the compound `CCOC(=O)C(C)Oc1ccc(OC2O[C@@H]3OC4(C)CCC5[C@H](C)CC[C@@H]([C@H]2C)[C@]53OO4)cc1` (single isomer, unassigned), the Selectivity index is recorded as over 385 in assay [1] and over 118 in assay [4]. The compound further displayed a CC50 in assay [2] of over 100 µM. For the same compound, the pIC50 in assay [3] is 6.07; in assay [5] it was 6.59.

Consider `CO[C@H]1O[C@@H]2O[C@@]3(C)CC[C@H]4[C@H](C)CC[C@@H]([C@H]1C)[C@@]24OO3` [ARTEMETHER], for which the Selectivity index in assay [1] is on record as 23; in assay [4], 48. In assay [2], the CC50 was 86 µM. Further, the pIC50 in assay [3] is 5.75; in assay [5], 5.42.

`CCOC(=O)C(C)Oc1cccc(O[C@H]2O[C@@H]3OC4(C)CC[C@H]5[C@H](C)CC[C@@H]([C@H]2C)[C@@]35OO4)c1` (single isomer, unassigned): the Selectivity index in assay [1] is 1; in assay [4], 5. In assay [2], the CC50 was determined as 2.99 µM. Besides, the values for the pIC50 in assay [3] and in assay [5] were 6.25 and 5.44, respectively.

With `C[C@H]1[C@H](OC(=O)CCC(=O)O)O[C@@H]2O[C@@]3(C)CC[C@H]4[C@H](C)CC[C@@H]1[C@@]24OO3` [ARTESUNATE], the Selectivity index in assay [1] was 7; in assay [4], 33. The CC50 in assay [2] was 32.9 µM. Moreover, the pIC50 is 6.00 in assay [3] and 5.34 in assay [5].

On to `COc1ccccc1OC(=O)C(C)Oc1ccc(O[C@H]2O[C@@H]3OC4(C)CC[C@H]5[C@H](C)CC[C@@H]([C@H]2C)[C@@]35OO4)cc1` (single isomer, unassigned), for which the Selectivity index in assay [1] was 17; in assay [4] it was 145. Moreover, in assay [2], the CC50 stood at 39.1 µM. Moreover, the negative logarithm of the IC50 (pIC50) in assay [3] was 6.57; in assay [5], 5.63.

On to `C[C@H]1[C@@H](Oc2ccc(OCC(=O)OCCN(C)C)cc2)O[C@@H]2OC3(C)CC[C@H]4[C@H](C)CC[C@@H]1[C@@]24OO3` (single isomer, unassigned), for which the figures for the Selectivity index in assay [1] and in assay [4] were 1 and 42, respectively. For the same compound, the midpoint of cytotoxicity in assay [2], the CC50, lay at 2.08 µM. Further, the values for the pIC50 in assay [3] and in assay [5] were 7.30 and 5.71, respectively.

With `C[C@H]1[C@@H](Oc2ccc(CCC(=O)O)cc2)O[C@@H]2OC3(C)CC[C@H]4[C@H](C)CC[C@@H]1[C@@]24OO3` (single isomer, unassigned), the Selectivity index was 3 in assay [1] and 97 in assay [4]. The compound further gave a CC50 in assay [2] of 10.4 µM. Moreover, the pIC50 in assay [3] was 6.97; in assay [5] it was 5.40.

Turning to `C[C@H]1[C@@H](Oc2ccc(OCC(=O)O)cc2)OC2OC3(C)CCC4[C@H](C)CC[C@@H]1[C@@]24OO3` (single isomer, unassigned), the Selectivity index turned out to be 66 in assay [1] and 59 in assay [4]. Further, in assay [2], it took 354 µM to reach half-maximal cytotoxicity (CC50). Further, the pIC50 in assay [3] was 5.22; in assay [5], 5.27.

`C[C@H]1[C@@H](Oc2cccc(OC(=O)CCC(=O)O)c2)O[C@@H]2O[C@]3(C)CCC4[C@H](C)CC[C@@H]1[C@]42OO3` (some centres not stated): the Selectivity index came to 161 in assay [1] and 199 in assay [4]. Moreover, the midpoint of cytotoxicity in assay [2], the CC50, lay at 52.7 µM. Further, the pIC50 in assay [3] is 6.58; in assay [5] it was 6.49.

Turning to `COC(=O)COc1ccc(O[C@H]2OC3OC4(C)CC[C@H]5[C@H](C)CC[C@@H]([C@H]2C)[C@@]35OO4)cc1` (single isomer, unassigned), the Selectivity index in assay [1] is recorded as 848; in assay [4], 28473. The same compound displayed a CC50 in assay [2] of 207 µM. Moreover, the pIC50 is 8.14 in assay [3] and 6.61 in assay [5].

As to `CC(Oc1cccc(OC2O[C@@H]3O[C@]4(C)CC[C@H]5[C@H](C)CC[C@@H]([C@H]2C)[C@@]35OO4)c1)C(=O)O` (some centres not stated), the Selectivity index was 4 in assay [1] and 47 in assay [4]. In assay [2], this compound showed a CC50 of 35.1 µM. Further, the pIC50 in assay [3] was 6.13; in assay [5], 5.07.

As to `COC(=O)Cc1ccc(O[C@H]2O[C@@H]3OC4(C)CCC5[C@H](C)CC[C@@H]([C@H]2C)[C@]53OO4)cc1` (single isomer, unassigned), the Selectivity index in assay [1] is on record as 11; in assay [4] it was 45. Also, in assay [2], the half-maximal cytotoxic concentration (CC50) was determined as 8 µM. For the same compound, the figures for the pIC50 in assay [3] and in assay [5] were 6.75 and 6.15, respectively.

Turning to `CCOC(=O)C(C)Oc1cccc(OC2OC3OC4(C)CC[C@H]5[C@H](C)CC[C@@H]([C@H]2C)[C@@]35OO4)c1` (single isomer, unassigned), the Selectivity index is listed as 1 in assay [1] and 4 in assay [4]. In addition, in assay [2], the midpoint of cytotoxicity, the CC50, lay at 1.36 µM. Besides, the pIC50 is 6.46 in assay [3] and 5.76 in assay [5].

`CC(Oc1ccc(OC2O[C@@H]3OC4(C)CC[C@H]5[C@H](C)CC[C@@H]([C@H]2C)[C@@]35OO4)cc1)C(=O)O` (single isomer, unassigned): the Selectivity index is reported as over 14 in assay [1] and over 116 in assay [4]. The CC50 in assay [2] is over 100 µM. Further, the pIC50 in assay [3] was 6.07; in assay [5] it was 5.14.

Turning to `COc1ccccc1OC(=O)C(C)Oc1cccc(O[C@H]2O[C@@H]3OC4(C)CC[C@H]5[C@H](C)CC[C@@H]([C@H]2C)[C@@]35OO4)c1` (single isomer, unassigned), the Selectivity index in assay [1] came out at 1; in assay [4], 5. For the same compound, it took 2.99 µM to reach half-maximal cytotoxicity in assay [2] (CC50). In addition, the pIC50 in assay [3] is 6.24; in assay [5], 5.39.

As for `COC(=O)C(C)c1ccc(O[C@H]2O[C@@H]3OC4(C)CC[C@H]5[C@H](C)CC[C@@H]([C@H]2C)[C@@]35OO4)cc1` (single isomer, unassigned), the Selectivity index in assay [1] was 477; in assay [4], 8. The same compound came in with a 50% cytotoxic concentration (CC50) in assay [2] of 6.53 µM. Besides, the pIC50 in assay [3] was 6.11; in assay [5], 7.86.

Regarding `CCOC(=O)CNC(=O)c1ccc(O[C@H]2O[C@@H]3O[C@]4(C)CC[C@H]5[C@H](C)CC[C@@H]([C@H]2C)[C@@]35OO4)cc1`, the Selectivity index in assay [1] was 51; in assay [4], 2421. For the same compound, in assay [2], the CC50 is 130 µM. Also, the pIC50 in assay [3] was 7.27; in assay [5], 5.60.

Take `CC(C(=O)O)c1ccc(O[C@H]2O[C@@H]3OC4(C)CCC5[C@H](C)CC[C@@H]([C@H]2C)[C@]53OO4)cc1` (single isomer, unassigned): the Selectivity index in assay [1] amounted to 17; in assay [4] it was 7. In assay [2], this compound gave a CC50 of 59.6 µM. The pIC50 in assay [3] is 5.07; in assay [5], 5.44.

Regarding `C/C=C/C[C@@H](C)[C@@H](O)[C@H]1C(=O)N[C@@H](CC)C(=O)N(C)CC(=O)N(C)[C@@H](CC(C)C)C(=O)N[C@@H](C(C)C)C(=O)N(C)[C@@H](CC(C)C)C(=O)N[C@@H](C)C(=O)N[C@H](C)C(=O)N(C)[C@@H](CC(C)C)C(=O)N(C)[C@@H](CC(C)C)C(=O)N(C)[C@@H](C(C)C)C(=O)N1C` [CYCLOSPORINE], the figures for the Selectivity index in assay [1] and in assay [4] were 963 and 7, respectively.

As for `CC(Oc1cccc(O[C@@H]2OC3OC4(C)CCC5[C@H](C)CC[C@@H]([C@H]2C)[C@@]35OO4)c1)C(=O)O` (single isomer, unassigned), the Selectivity index in assay [1] turned out to be 1; in assay [4] it was 5. In addition, the CC50 in assay [2] was found to be 5.54 µM. In addition, the pIC50 in assay [3] was 5.98; in assay [5], 5.12.

For `C[C@H]1[C@@H](Oc2ccc(CC(=O)O)cc2)O[C@@H]2O[C@]3(C)CCC4[C@H](C)CC[C@@H]1[C@]42OO3` (some centres not stated), the figures for the Selectivity index in assay [1] and in assay [4] were over 9 and over 10, respectively. In assay [2], this compound returned a CC50 of over 100 µM. In addition, the pIC50 in assay [3] is 4.99; in assay [5], 4.93.
